Bioassay records as filed in PubChem BioAssay.
EBI2 block: antagonists of human EBI2 receptor; hit rate 0.81% among 360,000; EBI2 beta-arrestin recruitment, luminescence, 7a,25-OHC stimulated; AID 651636; inhibition, % at 5 µM; in the data active = inhibition above about 38%;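 note: enzyme fragment complementation signal reports receptor beta-arrestin coupling in cells; 0% = agonist plus DMSO wells and 100% = wells without agonist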
APJ antagonist: antagonists of human APJ apelin receptor. P35414. CHO-K1 APJ beta-arrestin complementation, luminescence. inhibition, % at 20 µM. hit rate 0.32% among 330,000;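 active = inhibition above about 40% at 20 µM, limit read from the data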;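 note: cells challenged with 10 nM apelin-13 agonist together with compound; plate controls were apelin-13 plus DMSO wells for no effect and DMSO wells lacking apelin-13 for full effect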
CCR6 antag: antagonists of human CCR6 receptor | P51684 | CHO-K1 CCR6 PathHunter beta-arrestin, luminescence, CCL20-stimulated | inhibition, % at 20 µM | hit rate 0.49% among 340,000;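 active = compounds whose inhibition of the agonist-driven luminescence signal at 20 µM reaches about 50%, limit read from the data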;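 note: cells stimulated with CCL20 at 14 nM final; plate controls were DMSO with CCL20 for no effect and DMSO without agonist for full effect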
APJ ag: APJ receptor agonism | CHO-K1 APJ PathHunter beta-arrestin, luminescence; 0% DMSO wells, 100% apelin | activation, % at 20 µM | hit rate 0.11% among 330,000 | P35414;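 active = activation more than six SD over the plate average, tested at 20 µM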;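 note: 0% = DMSO alone and 100% = apelin-13 at 10 nM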
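Material: CHO-K1 APJ beta-arrestin complementation cell line; Input: cell density 1000 per well; Incubation: compound stimulation 90 min at 25 °C, detection 60 min; Signal: luminescence from split beta-galactosidase complementation, Galacton Star/Emerald II substrate; Controls: DMSO-only wells as negative, 10 nM Apelin-13 as positive control.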
CXCR6 inh: inhibitors of human CXCR6 receptor | CHO-K1 PathHunter CXCR6 beta-arrestin, luminescence | inhibition, % at 20 µM | hit rate 0.36% among 360,000; in the data active = inhibition above about 34%, passing the limit was not always enough;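 note: antagonist mode with CXCL16 agonist at 10 nM final; 0% = 10 nM CXCL16 with DMSO and 100% = unstimulated wells without agonist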
Target sequence (O00574 whole entry, looked up): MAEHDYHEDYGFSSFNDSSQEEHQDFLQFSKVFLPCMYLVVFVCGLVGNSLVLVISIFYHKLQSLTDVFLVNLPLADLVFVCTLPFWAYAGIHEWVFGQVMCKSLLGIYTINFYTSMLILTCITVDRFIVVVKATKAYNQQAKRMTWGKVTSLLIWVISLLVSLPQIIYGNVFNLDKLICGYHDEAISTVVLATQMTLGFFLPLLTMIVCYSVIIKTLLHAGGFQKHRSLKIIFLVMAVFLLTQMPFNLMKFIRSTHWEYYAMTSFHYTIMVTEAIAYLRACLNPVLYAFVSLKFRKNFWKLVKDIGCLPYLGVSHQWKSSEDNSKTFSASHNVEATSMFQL
EBI2 antag conf: confirmation of human EBI2 receptor antagonists | shares compounds with EBI2 block | EBI2 beta-arrestin luminescence, 7a,25-OHC antagonism | inhibition, % at 5 µM | hit rate 29% among 2,400 | AID 651997;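 active = inhibition of at least 50%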
EBI2 agonist: EBI2 agonism counter-screen | shares compounds with EBI2 block | activation, % at 5 µM | EBI2-expressing cells, agonist mode, luminescence, 60 min; 0% vehicle, 100% 7α,25-dihydroxycholesterol control | 2,400 tested, under 10 active;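 active = activation of at least 50%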
bGal cs: beta-galactosidase inhibition counter-screen | AID 652176 | purified beta-galactosidase, luminescent Galacton Star, 15 min | hit rate 1% among 2,400 | inhibition, % at 5 µM | shares compounds with EBI2 block;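 active = replicate-average signal at least 3 plate SD below neutral wells, shown as high inhibition, flagging enzyme-inhibiting false positives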;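 note: 0% = DMSO wells with enzyme and 100% = wells lacking enzyme; higher means stronger loss of beta-gal luminescence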
Active calls of the source: *; x = not tested or not shown; ! = not confirmed by another sample. Most compounds without a hit are left out; they make up all but 1.5% or so of the library.

SMILES	EBI2 block	APJ antagonist	CCR6 antag	APJ ag	CXCR6 inh	EBI2 antag conf	EBI2 agonist	bGal cs
COCC(C)n1c(-c2ccc3c(c2)NC(=O)CO3)csc1=Nc1ccc(OC(F)F)cc1 (stereo not drawn)	58*	7	62*!	-4	26	58*!	0	1
COc1cc(NC(=O)c2cc3nc(C4CC4)cc(C(F)(F)F)n3n2)c(OC)cc1Cl	38*	-10	8	-2	4	7	-1	-11
CN(c1ccccc1)S(=O)(=O)c1cccc(NC(=O)c2ccc(Cl)c([N+](=O)[O-])c2)c1	46*	7	6	7	-3	65*	1	5
CCOc1ccc(NC(=S)Nc2cccnc2)cc1	58*	18	-8	-1	0	24	-1	-10
CCOC(=O)c1ccc(N=c2sc(C(=O)OC)cc(=O)n2-c2ccc(C(=O)OCC)cc2)cc1	79*	7	23	-1	11	74*	1	7
CC1(C(=O)Nc2ccc3c(c2)OCCO3)CN(S(C)(=O)=O)CC(=O)N1CCc1ccccc1F (stereo not drawn)	1	x	x	x	x	x	x	x
O=C(Nc1cnccn1)c1ccc(F)cc1Cl	-11	10	10	1	-7	x	x	x
COCc1cc(C)nc(OCC(=O)N/N=C/c2ccc(O)cc2)c1C#N	63*	1	8	-2	7	41	2	6
C[C@H]1CN([C@@H](C)CO)C(=O)CCCn2nncc2CO[C@@H]1CN(C)S(=O)(=O)c1cccc(F)c1	3	x	x	x	4	x	x	x
COc1ccc(CCN=C(N)NS(=O)(=O)c2ccc(F)cc2)cc1	-11	7	7	-2	-1	x	x	x
O=C(c1ccco1)N1CCN(CC(O)COc2ccc(Br)cc2)CC1 (stereo not drawn)	51*	9	2	-3	0	3	-2	-6
OC(COc1ccc(Cl)cc1)CSc1ccccn1 (stereo not drawn)	52*	6	18	-3	-7	32	1	3
CC(C)C(=O)Nc1ncc(Cc2ccccc2Cl)s1	12	-3	13	-4	-6	x	x	x
Clc1cccc(Cl)c1CNc1ccc(N2CCCC2)cc1	x	-10	11	-1	x	x	x	x
COc1ccc(OCC(=O)N2CCN(S(=O)(=O)c3ccc4c(c3)OCCO4)CC2)cc1	82*	x	x	x	-5	55*	0	-13
Brc1ccc(OCc2nnnn2-c2ccccc2)cc1	80*	2	-1	0	-9	64*	0	-13
CCCCNC(=O)C[C@@H]1C[C@@]2(C(=O)OC)CCCCC=C2N(CCC2=CCCCC2)C1=O	7	x	x	x	0	x	x	x
CN(NC(=O)C(=O)NCc1ccco1)C(=O)Nc1ccc(Cl)cc1	9	x	x	x	-3	x	x	x
CC(C)Nc1ncnc2c1ncn2[C@H]1CN(Cc2ccc(-c3ccccc3)cc2)C[C@@H](CO)O1	44*	x	x	x	-4	27	0	-13
O=C(NCCc1ccc(Cl)cc1)c1ccc(CS(=O)Cc2ccc(Cl)cc2)o1 (stereo not drawn)	68*	3	6	0	-6	54*	-2	-8
O=C(O)c1c[nH]c2ccc([N+](=O)[O-])cc2c1=O	14	x	3	x	1	x	x	x
O=C(NCC(c1ccccc1Cl)N1CCCC1)C1CCN(C(=O)Nc2ccccc2)CC1 (stereo not drawn)	53*	-5	10	-4	-2	14	0	-13
COC(=O)c1ccc(OCC(O)CN2CCN(C(=O)c3ccco3)CC2)cc1 (stereo not drawn)	-3	-9	-1	2	-12	x	x	x
CCCCC(=NCCc1c(C)[nH]c2ccc(OC)cc12)C1=C(O)CC(c2ccccc2)CC1=O (stereo not drawn)	51*	-19	19	-4	14	2	15	-12
Cc1ccc(OCCOC(=O)C2CCN(S(=O)(=O)c3ccc(C)c(C)c3)CC2)cc1	56*	11	2	-2	-1	26	0	7
SMILES	EBI2 block	APJ antagonist	CCR6 antag	APJ ag	CXCR6 inh	EBI2 antag conf	EBI2 agonist	bGal cs
COc1cccc(CN2C[C@]34C=C[C@@H](C[C@@H]3S2(=O)=O)O4)c1	2	-43	10	11	-3	x	x	x
Cc1cnc(C(=O)OCC(=O)Nc2ccc(Br)c(C)c2)cn1	1	-4	-4	-4	4	x	x	x
CCOC(=O)C1CCN(C(=O)COc2ccc(Br)cc2Br)CC1	44*	3	7	-4	-6	15	1	7
O=[N+]([O-])c1ccc(N/N=C/c2cn(-c3ccccc3)nc2-c2ccccc2)cc1	44*	26	29	-3	16	17	-1	8
Cc1[nH]c2ccccc2c1/C=N/NS(=O)(=O)c1ccccc1	1	-7	2	-1	0	x	x	x
O=C(c1ccco1)N1CCN(C(=O)c2cc3c(=O)oc4ccccc4c3s2)CC1	80*	x	-28	x	0	61*	1	-4
Cc1noc(C)c1-c1ccc(C(=O)Nc2cccc(C(F)(F)F)c2)c2occc12	39	x	x	x	6	x	x	x
CCOc1ncccc1C(=O)OCC(=O)Nc1ccc2c(c1)OCO2	-6	-6	19	1	1	x	x	x
O=C(c1ccc(Br)cc1)N1CCC(C(=O)N2CCN(Cc3ccccc3)CC2)CC1	63*	14	-4	0	0	37	1	10
Cc1cc(NCc2ccccc2)nc2ccccc12	3	14	8	-1	-6	x	x	x
CCCCC1(CO)C(=O)N(c2ccccc2)N(c2ccccc2)C1=O	-2	-5	7	-5	7	x	x	x
COc1cc(OC)c(C=NNC(=S)NC23CC4CC(CC(C4)C2)C3)c(OC)c1	54*	x	20	x	9	12	0	-5
O=C(CSc1ncccn1)N1CCN(S(=O)(=O)c2ccccc2)CC1	-7	-20	-6	-6	2	x	x	x
O=C1NC(Cc2ccc(O)cc2)c2nc3ccc(F)cc3c(=O)n2-c2ncccc21 (stereo not drawn)	1	x	x	x	-6	x	x	x
O=C(NCCC1=CCCCC1)C(=O)NCC(c1ccco1)N1CCN(c2ccccc2)CC1 (stereo not drawn)	11	2	15	-1	2	x	x	x
CC(=O)c1ccc(NC(=O)C2CCCNC2=O)cc1 (stereo not drawn)	55*	2	-14	-1	34	8	1	7
